Results from ChEMBL document CHEMBL3232996, “Synthesis and biological evaluation of novel (123)I-labeled 4-(4-iodophenyl)butanoyl-L-prolyl-(2S)-pyrrolidines for imaging prolyl oligopeptidase in vivo” (Eur J Med Chem, 2014).

Legend:
[1] = Plasma protein binding in iv dosed C57Bl/6JRccHsd mouse measured at 160 mins; assay type: ADME, organism-based; details: in vivo
Summary of the method: (§1)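 Male mice given 3.6 MBq tracer i.v. via lateral tail vein; blocking groups got POP inhibitor i.p. (50 µmol/kg, 10 mL/kg, 1% DMSO in 0.9% NaCl) 10 min before. Heparinized cardiac blood on ice, gamma-counted, spun 5 min at 2000 g; plasma counted, precipitated with 1.5 volumes acetonitrile, respun; cell-bound, protein-bound and free fractions expressed as % of blood activity; n = 3.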

[2] = Fraction unbound in iv dosed C57Bl/6JRccHsd mouse plasma measured at 80 mins; assay type: ADME, organism-based; summary of the method: as §1
[3] = Plasma protein binding in human at 2.5 MBq/ml after 2 hrs by HPLC analysis; assay type: ADME, cell-free; details: read-out: PPB (converted)
[4] = Plasma protein binding in iv dosed C57Bl/6JRccHsd mouse measured at 80 mins; assay type: ADME, organism-based; details: in vivo; summary of the method: as §1
[5] = Biodistribution in left brain hemisphere of iv dosed C57BL/6JRccHsd mouse LPS-induced acute neuroinflammation model dosed 24 hrs after LPS challenge and measured at 80 mins post dose; assay type: ADME, organism-based; details: read-out: Drug uptake
Summary of the method: (§2)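 Male mice under isoflurane got a stereotaxic LPS injection (E. coli 055:B5) into the left striatum, with buprenorphine 0.1 mg/kg s.c. for post-operative pain. The right hemisphere served as intact control. Tracer was given i.v. 24 h later. Left and right hemisphere and whole-brain radioactivity were measured 80 min post injection as %ID/g or %ID, n = 3.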

Brain = test: Biodistribution in C57Bl/6JRccHsd mouse brain at 2.86 +/- 1.26 MBq, iv measured at 80 mins post dose pretreated with 50 umol/kg, ip prolyl oligopeptidase inhibitor KYP-2047 10 mins before compound dosing by SPECT analysis; assay type: ADME, organism-based; details: in vivo
Summary of the method: (§3)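 Organs excised at 5, 20, 40, 80 or 160 min and radioactivity gamma-counted as %ID/g (brain also as %ID). Blocking groups received KYP-2047 (50 µmol/kg, 10 mL/kg, 1% DMSO in 0.9% NaCl) i.p. 10 min before tracer. Mean ± SD, n = 2–4 per time point. Blocking compared by two-tailed Student's t test.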

[6] = Biodistribution in brain of iv dosed C57BL/6JRccHsd mouse LPS-induced acute neuroinflammation model dosed 24 hrs after LPS challenge and measured at 80 mins post dose; assay type: ADME, organism-based; summary of the method: as §2
Kidney = test: Biodistribution in C57Bl/6JRccHsd mouse kidney at 2.86 +/- 1.26 MBq, iv measured at 80 mins post dose pretreated with 50 umol/kg, ip prolyl oligopeptidase inhibitor KYP-2047 10 mins before compound dosing by SPECT analysis; assay type: ADME, organism-based; details: in vivo; summary of the method: as §3
[7] = Biodistribution in C57Bl/6JRccHsd mouse urine at 2.86 +/- 1.26 MBq, iv measured at 80 mins by SPECT analysis; assay type: ADME, organism-based; details: in vivo; summary of the method: as §3
[8] = Octanol-phosphate buffer partition coefficient, log P of the compound by shake-flask method; assay type: physicochemical
Summary of the method: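 Tracer (700 kBq, in 1% DMSO/0.9% NaCl) shaken 3 min between n-octanol and 0.02 M phosphate buffer pH 7.4; octanol phase split into four tubes, re-extracted with equal buffer 10 min, centrifuged 5 min at 1000 g; log of octanol/buffer cpm per mL ratio, mean ± SD of four replicates.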

[9] = Drug uptake in iv dosed C57Bl/6JRccHsd mouse blood cells measured at 40 mins; assay type: ADME, organism-based; details: in vivo
Summary of the method: (§4)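 Mice got tracer i.v., some after i.p. KYP-2047 (50 µmol/kg) 10 min before. Cardiac blood was collected at 20, 40, 80 or 160 min and spun 5 min at 2000 g into cells and plasma. Plasma was precipitated with acetonitrile and pellet and supernatant were gamma-counted. Activity in cells, protein-bound and free plasma is given as % of total blood activity, n = 3.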

Thyroid gland [10] = test: Biodistribution in C57Bl/6JRccHsd mouse thyroid at 2.86 +/- 1.26 MBq, iv measured at 160 mins by SPECT analysis; assay type: ADME, organism-based; details: in vivo; summary of the method: as §3
[11] = Fraction unbound in iv dosed C57Bl/6JRccHsd mouse plasma measured at 20 mins post dose pretreated with 50 umol/kg, ip prolyl oligopeptidase inhibitor KYP-2047 10 mins before compound dosing by SPECT analysis; assay type: ADME, organism-based; summary of the method: as §1
[12] = Biodistribution in right brain hemisphere of iv dosed C57BL/6JRccHsd mouse dosed 24 hrs after LPS challenge and measured at 80 mins post dose; assay type: ADME, organism-based; details: read-out: Drug uptake; summary of the method: as §2
Muscle tissue = test: Biodistribution in C57Bl/6JRccHsd mouse muscle at 2.86 +/- 1.26 MBq, iv measured at 80 mins post dose pretreated with 50 umol/kg, ip prolyl oligopeptidase inhibitor KYP-2047 10 mins before compound dosing by SPECT analysis; assay type: ADME, organism-based; details: in vivo; summary of the method: as §3
Mus musculus [13] = test: Biodistribution in C57Bl/6JRccHsd mouse salivary gland at 2.86 +/- 1.26 MBq, iv measured at 80 mins by SPECT analysis; assay type: ADME, organism-based; details: in vivo; summary of the method: as §3
[14] = Drug uptake in iv dosed C57Bl/6JRccHsd mouse blood cells measured at 160 mins; assay type: ADME, organism-based; details: in vivo; summary of the method: as §4
Lung = test: Biodistribution in C57Bl/6JRccHsd mouse lung at 2.86 +/- 1.26 MBq, iv measured at 80 mins by SPECT analysis; assay type: ADME, organism-based; details: in vivo; summary of the method: as §3
Mus musculus [15] = test: Biodistribution in C57Bl/6JRccHsd mouse testis at 2.86 +/- 1.26 MBq, iv measured at 80 mins post dose pretreated with 50 umol/kg, ip prolyl oligopeptidase inhibitor KYP-2047 10 mins before compound dosing by SPECT analysis; assay type: ADME, organism-based; details: in vivo; summary of the method: as §3
Liver = test: Biodistribution in C57Bl/6JRccHsd mouse liver at 2.86 +/- 1.26 MBq, iv measured at 80 mins post dose pretreated with 50 umol/kg, ip prolyl oligopeptidase inhibitor KYP-2047 10 mins before compound dosing by SPECT analysis; assay type: ADME, organism-based; details: in vivo; summary of the method: as §3
[16] = Drug uptake in iv dosed C57Bl/6JRccHsd mouse blood cells measured at 20 mins; assay type: ADME, organism-based; details: in vivo; summary of the method: as §4
Heart = test: Biodistribution in C57Bl/6JRccHsd mouse heart at 2.86 +/- 1.26 MBq, iv measured at 80 mins by SPECT analysis; assay type: ADME, organism-based; details: in vivo; summary of the method: as §3
Mus musculus [17] = test: Drug metabolism in C57Bl/6JRccHsd mouse plasma assessed as retention time of radioactive metabolite at 3.6 MBq, iv measured at 20 mins by HPLC analysis; assay type: ADME, organism-based
Summary of the method: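 Male mice received 3.6 MBq tracer via tail vein. Cardiac blood was taken on heparin and centrifuged. Plasma was deproteinized with acetonitrile (1.5× plasma volume) and the supernatant run on reverse-phase C18 gradient HPLC. Fractions of 0.65 min were gamma-counted. Metabolite retention time was read from the 20 min sample.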

[18] = Biodistribution in C57Bl/6JRccHsd mouse urine at 2.86 +/- 1.26 MBq, iv measured at 80 mins post dose pretreated with 50 umol/kg, ip prolyl oligopeptidase inhibitor KYP-2047 10 mins before compound dosing by SPECT analysis; assay type: ADME, organism-based; details: in vivo; summary of the method: as §3
Thyroid gland [19] = test: Biodistribution in C57Bl/6JRccHsd mouse thyroid at 2.86 +/- 1.26 MBq, iv measured at 5 mins by SPECT analysis; assay type: ADME, organism-based; details: in vivo; summary of the method: as §3
Blood = test: Biodistribution in C57Bl/6JRccHsd mouse blood at 2.86 +/- 1.26 MBq, iv measured at 160 mins by SPECT analysis; assay type: ADME, organism-based; details: in vivo; summary of the method: as §3

N#C[C@@H]1CCCN1C(=O)[C@@H]1CCCN1C(=O)CCCc1ccc([123I])cc1 gave a PPB [1] of 1%, a fraction unbound at 80 min [2] of 0.15 and a fraction unbound at 2 h, 2.5 MBq/ml [3] of 0.937. The PPB [4] was 1%, the tissue uptake at 80 min [5] was 1.34 %ID/g and the Drug uptake (Brain) was 0.08 % ID/g. It also gave a tissue uptake at 80 min [6] of 0.6 %ID, a Drug uptake (Kidney) of 4.73 % ID/g and a Drug uptake [7] of 2.23 % ID/g. The logP [8] was 2.37, the Drug uptake [9] was 90% and the Drug uptake (Thyroid gland [10]) was 9.4 % ID/g. The fraction unbound at 20 min [11] was 0.47, the tissue uptake at 80 min [12] was 1.09 %ID/g and the Drug uptake (Muscle tissue) was 0.59 % ID/g. For the same compound, the Drug uptake (Mus musculus [13]) was 7.77 % ID/g, the Drug uptake [14] was 73% and the Drug uptake (Lung) was 14.67 % ID/g. The Drug uptake (Mus musculus [15]) was 0.57 % ID/g, the Drug uptake (Liver) was 5.05 % ID/g and the Drug uptake [16] was 95%. It also gave a Drug uptake (Heart) of 12.2 % ID/g, a Retention_time (Mus musculus [17]) of 4 min and a Drug uptake [18] of 45.24 % ID/g. It also gave a Drug uptake (Thyroid gland [19]) of 52 % ID/g and a Drug uptake (Blood) of 2.1 % ID/g.
